From ChEMBL document CHEMBL4680064, “Natural product inspired optimization of a selective TRPV6 calcium channel inhibitor” (RSC Med Chem, 2020)

Experiments:
[1] = Inhibition of rat L-type calcium channel (diltiazem site) at 10 uM
[2] = Inhibition of SOCE in human MDA-MB-231 cells at 5 uM pretreated for 20 mins followed by Tg addition for 10 mins followed by CaCl2 addition by FLIPR assay; format: cell-based; conditions: mda-mb-231, 0.5 h, time 30 min
Outline: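 MDA-MB-231 cells at 6 x 10⁴ cells/well in phenol-red-free RPMI with 10% FBS, assayed 16 h later. Loaded in nominally Ca²⁺-free buffer with calcium-5 for 40 min at 37 °C. Compound, with GSK-7975A as reference, given for 20 min. After a 50 s baseline, thapsigargin was added and followed for 10 min, then CaCl2 was added. SOCE taken as AUC of the Ca²⁺ entry trace.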

T47D [3] = test: Antiproliferative activity against human T47D cells assessed as cell growth inhibition at 0.4 to 100 uM after 6 days by XTT assay; format: cell-based; conditions: human, t47d, 144 h, 100 µM; dose 0.4-100 µM, time 6 day
Outline: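 Cells grown in RPMI with 10% FBS, 2 mM L-glutamine, penicillin/streptomycin and 1% non-essential amino acids. Seeded at 5 x 10³ cells/well and left 24 h at 37 °C, then treated at 100 μM to 0.4 μM. Exposure 6 days at 37 °C with fresh treatment medium every 48 h. Doxorubicin 10 μM and DMSO 0.01% served as controls. XTT with 1.25% PMS for 2 h; absorbance at 450 minus 650 nm, as % viable versus DMSO. Curves fitted by four-parameter non-linear regression. Mean ± SEM, n = 3/concentration, ≥3 independent experiments.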

HEK293 = test: Antiproliferative activity human HEK293 cells expressing human TRPV6 assessed as cell growth inhibition at 0.4 to 100 uM after 6 days by XTT assay; format: cell-based; conditions: hek293, 144 h, dose 0.4-100 µM, time 6 day
T47D [4] = test: Cytotoxicity against human T47D cells assessed as induction of cell morphological changes at 100 uM by inverted microscopic analysis; format: cell-based
Outline: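 T47D cells, cultured and treated as in the 6-day XTT proliferation assay, were photographed for morphology after exposure at 100 μM and compared with control cultures.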

D(2) dopamine receptor = D(2) dopamine receptor (Homo sapiens, UniProt P14416); test: Inhibition of human dopamine D2S receptor at 10 uM
Chain of D(2) dopamine receptor (P14416 whole entry): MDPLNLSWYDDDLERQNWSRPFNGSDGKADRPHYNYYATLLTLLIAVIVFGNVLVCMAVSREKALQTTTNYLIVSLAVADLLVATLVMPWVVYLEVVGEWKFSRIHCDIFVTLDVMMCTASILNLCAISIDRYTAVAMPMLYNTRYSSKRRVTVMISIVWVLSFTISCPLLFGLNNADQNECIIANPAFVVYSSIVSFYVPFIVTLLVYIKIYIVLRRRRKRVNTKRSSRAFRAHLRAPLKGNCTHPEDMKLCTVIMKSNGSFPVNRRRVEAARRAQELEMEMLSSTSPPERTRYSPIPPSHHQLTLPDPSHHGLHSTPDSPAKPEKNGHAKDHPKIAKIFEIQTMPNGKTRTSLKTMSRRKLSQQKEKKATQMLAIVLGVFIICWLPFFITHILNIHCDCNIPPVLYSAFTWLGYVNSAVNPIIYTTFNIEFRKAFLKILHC

[5] = biological target: T1, Alpha-1A adrenergic receptor (Homo sapiens, UniProt P35348); test: Inhibition of human alpha1A adrenergic receptor at 10 uM
T1 sequence (P35348 whole entry): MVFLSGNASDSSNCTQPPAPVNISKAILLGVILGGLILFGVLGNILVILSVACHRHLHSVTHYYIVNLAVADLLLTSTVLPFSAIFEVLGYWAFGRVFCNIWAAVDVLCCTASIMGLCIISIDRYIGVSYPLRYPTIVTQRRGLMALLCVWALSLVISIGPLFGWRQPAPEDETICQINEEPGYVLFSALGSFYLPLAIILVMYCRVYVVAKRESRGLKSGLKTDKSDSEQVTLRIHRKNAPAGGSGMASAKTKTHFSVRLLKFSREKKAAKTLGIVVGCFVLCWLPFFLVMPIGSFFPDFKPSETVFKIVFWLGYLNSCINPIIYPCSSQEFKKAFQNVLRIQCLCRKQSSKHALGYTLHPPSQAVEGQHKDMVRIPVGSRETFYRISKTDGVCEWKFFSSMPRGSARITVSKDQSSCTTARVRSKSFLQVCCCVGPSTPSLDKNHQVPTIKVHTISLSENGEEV

D(4) dopamine receptor = biological target: T2, D(4) dopamine receptor (Homo sapiens, UniProt P21917); test: Inhibition of human dopamine D4.4 receptor at 10 uM
T2 sequence (P21917 whole entry): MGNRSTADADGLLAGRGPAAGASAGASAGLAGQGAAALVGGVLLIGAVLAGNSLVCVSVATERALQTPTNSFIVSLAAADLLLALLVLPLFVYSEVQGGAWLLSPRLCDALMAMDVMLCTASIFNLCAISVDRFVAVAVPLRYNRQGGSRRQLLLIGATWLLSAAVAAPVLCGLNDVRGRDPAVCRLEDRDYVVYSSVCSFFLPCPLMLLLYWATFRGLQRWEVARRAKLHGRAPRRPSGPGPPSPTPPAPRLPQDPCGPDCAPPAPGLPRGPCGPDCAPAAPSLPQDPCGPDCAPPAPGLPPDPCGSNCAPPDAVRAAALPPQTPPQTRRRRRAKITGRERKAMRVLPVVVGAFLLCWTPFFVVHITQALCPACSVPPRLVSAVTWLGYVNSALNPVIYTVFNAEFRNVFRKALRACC

[6] = biological target: T3, Muscarinic acetylcholine receptor M1 (Homo sapiens, UniProt P11229); test: Inhibition of human muscarinic M1 receptor at 10 uM
T3 sequence (P11229 whole entry): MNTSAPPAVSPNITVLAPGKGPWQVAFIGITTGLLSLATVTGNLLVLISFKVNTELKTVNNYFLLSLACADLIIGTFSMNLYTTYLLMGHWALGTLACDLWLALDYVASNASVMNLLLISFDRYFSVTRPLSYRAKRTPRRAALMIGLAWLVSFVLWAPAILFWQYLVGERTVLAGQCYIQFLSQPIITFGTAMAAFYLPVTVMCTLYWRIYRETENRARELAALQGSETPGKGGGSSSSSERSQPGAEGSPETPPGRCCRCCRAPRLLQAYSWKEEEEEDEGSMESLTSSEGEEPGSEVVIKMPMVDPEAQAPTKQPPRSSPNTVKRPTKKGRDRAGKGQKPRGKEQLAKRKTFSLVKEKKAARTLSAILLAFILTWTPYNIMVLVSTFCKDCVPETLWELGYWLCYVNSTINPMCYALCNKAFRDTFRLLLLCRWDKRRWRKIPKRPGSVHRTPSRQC

[7] = biological target: T4, Muscarinic acetylcholine receptor M2 (Homo sapiens, UniProt P08172); test: Inhibition of human muscarinic M2 receptor at 10 uM
T4 sequence (P08172 whole entry): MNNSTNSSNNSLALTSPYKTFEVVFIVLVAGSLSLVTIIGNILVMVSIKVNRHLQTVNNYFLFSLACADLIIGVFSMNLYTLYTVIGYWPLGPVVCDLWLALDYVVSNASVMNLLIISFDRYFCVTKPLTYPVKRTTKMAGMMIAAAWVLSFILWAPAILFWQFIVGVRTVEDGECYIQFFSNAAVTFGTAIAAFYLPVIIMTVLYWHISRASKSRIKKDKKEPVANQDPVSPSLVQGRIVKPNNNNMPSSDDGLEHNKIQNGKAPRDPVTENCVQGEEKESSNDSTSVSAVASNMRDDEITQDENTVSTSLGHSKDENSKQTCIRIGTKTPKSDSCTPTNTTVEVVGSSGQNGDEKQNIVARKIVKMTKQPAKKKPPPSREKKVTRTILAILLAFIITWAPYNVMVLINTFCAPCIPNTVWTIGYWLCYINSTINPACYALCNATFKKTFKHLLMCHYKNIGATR

[8] = biological target: Kappa-type opioid receptor (Homo sapiens, UniProt P41145); test: Inhibition of human kappa-opioid receptor at 10 uM
Chain of Kappa-type opioid receptor (P41145 whole entry): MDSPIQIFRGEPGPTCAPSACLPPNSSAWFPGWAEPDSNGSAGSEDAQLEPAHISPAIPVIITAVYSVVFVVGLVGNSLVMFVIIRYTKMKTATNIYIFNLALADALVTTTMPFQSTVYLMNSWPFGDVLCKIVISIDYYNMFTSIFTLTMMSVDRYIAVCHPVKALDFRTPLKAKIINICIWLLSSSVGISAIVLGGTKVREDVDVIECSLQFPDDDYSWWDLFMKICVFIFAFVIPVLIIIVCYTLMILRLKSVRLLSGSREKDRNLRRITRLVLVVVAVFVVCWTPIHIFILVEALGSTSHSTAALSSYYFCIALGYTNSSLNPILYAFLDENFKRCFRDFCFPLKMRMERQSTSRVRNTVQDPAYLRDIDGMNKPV

inhibition (INH) [1]: Not Active
inhibition (INH) [2]: Not Active
inhibition (INH) (D(2) dopamine receptor): Not Active
inhibition (INH) [5]: Not Active
inhibition (INH) (D(4) dopamine receptor): Not Active
inhibition (INH) [6]: Not Active
inhibition (INH) [7]: Not Active
inhibition (INH) [8]: Not Active
SMILES: O=c1ccc(CN2CCN([C@H]3CC[C@@](O)(c4cccc(C(F)(F)F)c4)CC3)CC2)c[nH]1
Activity (T47D [3]): Non-Toxic
Activity (HEK293): Non-Toxic
Activity (T47D [4]): Non-Toxic
